Test results as given in paper PMC8923172 (Antimicrobial Agents and Chemotherapy, 2022).
Marks after values point to notes of the source that are not given here. Residues, ends and D or L forms follow the SMILES beside them.

Assays:
[1] = Single-dose i.v. pharmacokinetics in mice; format: in vivo, CD-1 mice; settings: 5 mg/kg single i.v. bolus, n=4/time point
Outline: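 Male and female CD-1 mice received a single 5 mg/kg i.v. bolus into the lateral tail vein, with 2/sex per time point. EDTA blood was taken by terminal cardiac puncture at 0.25, 1, 2, 4, 8 and 24 h; plasma was stored at −80°C. Sparse-sampling NCA used nominal times, linear-up/log-down AUC, and excluded values below LLOQ.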

[2] = Coagulation in rats at the end of treatment; format: in vivo, Sprague-Dawley rats; settings: median (IQR)
[3] = Hematology of cynomolgus monkeys at the end of treatment; format: in vivo; settings: female, median (IQR)
Outline: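 GLP 10-day study in male and female cynomolgus monkeys (n = 3-5/sex/group) dosed once daily with 0 (placebo), 5, 10 or 15 mg/kg test compound by i.v. infusion over 60 ± 5 min. Hematology, serum chemistry and coagulation were taken at end of treatment and reported as median (IQR). Dose groups were compared by Kruskal-Wallis with Dunn's multiple comparison test.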

## CC[C@H](C)[C@@H]1NC(=O)[C@@H]2CSSC[C@H](NC(=O)[C@H](CCCNC(=N)N)NC(=O)[C@@H]3CSSC[C@H](NC1=O)C(=O)N[C@@H]([C@@H](C)O)C(=O)N[C@@H](CCCNC(=N)N)C(=O)NCC(=O)N[C@@H](Cc1ccccc1)C(=O)N3)C(=O)N[C@@H](CC(C)C)C(=O)N[C@H]1CSSC[C@H](NC(=O)[C@H](C(C)C)NC(=O)CNC(=O)[C@H](CCCNC(=N)N)NC(=O)[C@H](CCCNC(=N)N)NC1=O)C(=O)N[C@@H](CCCNC(=N)N)C(=O)N2 [RTD-1, Rhesus theta (θ) defensin-1] (HELM PEPTIDE1{G.F.C.R.C.L.C.R.R.G.V.C.R.C.I.C.T.R}$PEPTIDE1,PEPTIDE1,3:R3-16:R3|PEPTIDE1,PEPTIDE1,5:R3-14:R3|PEPTIDE1,PEPTIDE1,7:R3-12:R3|PEPTIDE1,PEPTIDE1,1:R1-18:R2$$$V2.0)
[1]; pooled NCA
  AUC0-∞: 12,497 ng · h/mL
  AUCτ: 12,282 ng · h/mL
  CL: 6.67 mL/min/kg
  MRT: 2.62 h
  λz: 0.114 h⁻¹
[1]; pooled, estimate (SE)
  Cmax: 8,919 (1,088)^b ng/mL
[2]; female, 5 mg/kg
  APTT: 10.60 (0.70) s
  Fibrinogen: 223.00 (80.00) mg/dL
  PT: 16.30 (1.40) s
[2]; female, 10 mg/kg
  APTT: 10.85 (2.43) s
  Fibrinogen: 283.00 (36.50) mg/dL
  PT: 17.05 (0.60) s
[2]; female, 20 mg/kg, day 2
  APTT: 29.20 (20.65)^b^,^c^,^d s
  Fibrinogen: 83.00 (151.75)^d mg/dL
  PT: 23.45 (9.75)^b^,^c s
[2]; male, 5 mg/kg
  APTT: 14.80 (0.98) s
  Fibrinogen: 262.50 (9.00) mg/dL
  PT: 15.95 (0.50) s
[2]; male, 10 mg/kg
  APTT: 14.60 (1.05) s
  Fibrinogen: 261.00 (54.75) mg/dL
  PT: 17.50 (1.40) s
[2]; male, 20 mg/kg, day 2
  APTT: 18.50 (3.13)^b^,^c^,^d s
  Fibrinogen: 98.00 (18.50)^b^,^c^,^d mg/dL
  PT: 21.25 (1.40)^b^,^c s
[3]; 5 mg/kg/day
  Basophils, absolute: 0.05 (0.01) 10^3/mm^3
  Eosinophils, absolute: 0.32 (0.27) 10^3/mm^3
  Hematocrit: 43.80 (3.15) %
  Hemoglobin: 12.90 (0.35) g/dL
  LUC, absolute: 0.11 (0.02) 10^3/mm^3
  Lymphocytes, absolute: 3.40 (1.18) 10^3/mm^3
  MCH: 21.20 (1.10) pg
  MCHC: 29.50 (1.35) g/dL
  MCV: 69.20 (1.70) fL
  Monocytes, absolute: 0.53 (0.21) 10^3/mm^3
  Neutrophils, absolute: 6.43 (2.10) 10^3/mm^3
  Platelets: 576.00 (58.00) 10^3/mm^3
  RBC: 6.05 (0.47) 10^6/mm^3
  RDW: 15.10 (0.50) %
  Reticulocytes, absolute: 53.60 (17.00) 10^9/L
  WBC: 12.70 (2.30) 10^3/mm^3
[3]; 10 mg/kg/day
  Basophils, absolute: 0.06 (0.04) 10^3/mm^3
  Eosinophils, absolute: 0.40 (0.06) 10^3/mm^3
  Hematocrit: 38.50 (4.60) %
  Hemoglobin: 10.70 (1.25) g/dL
  LUC, absolute: 0.10 (0.01) 10^3/mm^3
  Lymphocytes, absolute: 4.46 (1.00) 10^3/mm^3
  MCH: 20.20 (1.00) pg
  MCHC: 28.80 (0.70) g/dL
  MCV: 69.70 (4.30) fL
  Monocytes, absolute: 0.66 (0.13) 10^3/mm^3
  Neutrophils, absolute: 5.08 (5.64) 10^3/mm^3
  Platelets: 497.00 (214.50) 10^3/mm^3
  RBC: 5.30 (0.94) 10^6/mm^3
  RDW: 15.10 (0.70) %
  Reticulocytes, absolute: 70.30 (33.40) 10^9/L
  WBC: 10.70 (6.80) 10^3/mm^3
[3]; 15 mg/kg/day
  Basophils, absolute: 0.12 (0.01) 10^3/mm^3
  Eosinophils, absolute: 0.34 (0.10) 10^3/mm^3
  Hematocrit: 38.50 (6.90) %
  Hemoglobin: 10.90 (1.70) g/dL
  LUC, absolute: 0.16 (0.06) 10^3/mm^3
  Lymphocytes, absolute: 5.09 (2.32) 10^3/mm^3
  MCH: 19.90 (0.30) pg
  MCHC: 28.80 (1.10) g/dL
  MCV: 68.90 (2.00) fL
  Monocytes, absolute: 0.79 (0.15)^c 10^3/mm^3
  Neutrophils, absolute: 11.31 (5.67) 10^3/mm^3
